Experimental data reported in ChEMBL document CHEMBL1268948, “1,6-AnhMurNAc derivatives for assay development of amidase AmiD” (Bioorg Med Chem, 2010).
Calls of active or inactive are those of the source. The rule behind the calls is not given here.

Assays:
Escherichia coli [1] = test: Inhibition of Escherichia coli N-acetyl-muramoyl-L-alanine amidase AmiD assessed as residual activity at 100 uM after 20 mins
Method in brief: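 Periplasmic soluble E. coli AmiD (sAmiD, 39 nM) was preincubated with the test compound for 20 min at 30 °C in 20 mM sodium phosphate buffer containing 48 nM ZnCl₂. Residual activity was taken as the initial rate of hydrolysis of 29 µM TCT (GlcNAc-anhMurNAc-tetrapeptide) added afterwards. The reaction was stopped after 20 min with diluted H₃PO₄ and analysed by RP-HPLC.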

Escherichia coli [2] = test: Inhibition of Escherichia coli N-acetyl-muramoyl-L-alanine amidase AmiD assessed as residual activity at 1 mM preincubated for 30 mins
Escherichia coli [3] = test: Inhibition of Escherichia coli N-acetyl-muramoyl-L-alanine amidase AmiD assessed as residual activity at 1 mM after 20 mins; values are per cent of control
Escherichia coli [4] = test: Inhibition of Escherichia coli N-acetyl-muramoyl-L-alanine amidase AmiD assessed as residual activity at 0.5 mM after 20 mins; values are per cent of control

SMILES | inhibition (Escherichia coli [1]) | inhibition (Escherichia coli [2]) | residual activity (Escherichia coli [3]) | residual activity (Escherichia coli [4])
CC(=O)N[C@H]1[C@@H]2OC[C@@H](O2)[C@@H](O)[C@H]1O[C@H](C)C(=O)N[C@@H](C)C(=O)Nc1ccc([N+](=O)[O-])cc1 | inactive | inactive |  | 
CC(=O)N[C@H]1[C@@H]2OC[C@@H](O2)[C@@H](O)[C@H]1O[C@H](C)C(=O)N[C@@H](C)C(=O)N[C@H](CCC(=O)Nc1ccccc1)C(=O)O | inactive |  | 64% | 83%
CC(=O)N[C@H]1[C@@H]2OC[C@@H](O2)[C@@H](O)[C@H]1O[C@H](C)C(=O)Nc1ccccc1 | inactive | inactive |  | 
CC(=O)N[C@H]1[C@@H]2OC[C@@H](O2)[C@@H](OCc2ccccc2)[C@H]1O[C@H](C)C(=O)O |  | inactive |  | 
CC(=O)N[C@H]1[C@@H]2OC[C@@H](O2)[C@@H](O)[C@H]1O[C@H](C)C(=O)Nc1ccc(C(C)=O)cc1 | inactive | inactive |  | 
CC(=O)N[C@H]1[C@@H]2OC[C@@H](O2)[C@@H](O)[C@H]1O[C@H](C)C(=O)Nc1ccc(C(F)(F)F)cc1 | inactive | inactive |  | 
